Structures can show the parent of a compound that is named as a salt. Activity calls are given as the source filed them. The rule behind the calls is not given here.
What was measured:
[1] = molecular target: DNA topoisomerase 2-alpha (Homo sapiens) (UniProt P11388); assay: Inhibition of human DNA topoisomerase-2alpha at 100 uM using supercoiled pBR322 DNA as substrate after 30 mins by ethidium bromide staining based agarose gel electrophoresis relative to control
Summary of the method: (§1)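 Human topo IIα, 1 unit set by full relaxation of pBR322, with 100 ng pBR322 for 30 min in 10 mM Tris-HCl pH 7.9, 50 mM NaCl, 5 mM MgCl2, 1 mM EDTA and BSA. Stop was with EDTA. Screening was at 100 µM, with retest at 20 µM if inhibition exceeded 30%. Gel was 1% agarose at 25 V for 4 h in TAE, stained with ethidium bromide. Mean ± S.D. from three experiments in triplicate.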

[2] = molecular target: T1, DNA topoisomerase 1 (Homo sapiens) (UniProt P11387); assay: Inhibition of human DNA topoisomerase-1 at 20 uM using supercoiled pBR322 DNA as substrate after 30 mins by ethidium bromide staining based agarose gel electrophoresis relative to control
T1 sequence (whole entry): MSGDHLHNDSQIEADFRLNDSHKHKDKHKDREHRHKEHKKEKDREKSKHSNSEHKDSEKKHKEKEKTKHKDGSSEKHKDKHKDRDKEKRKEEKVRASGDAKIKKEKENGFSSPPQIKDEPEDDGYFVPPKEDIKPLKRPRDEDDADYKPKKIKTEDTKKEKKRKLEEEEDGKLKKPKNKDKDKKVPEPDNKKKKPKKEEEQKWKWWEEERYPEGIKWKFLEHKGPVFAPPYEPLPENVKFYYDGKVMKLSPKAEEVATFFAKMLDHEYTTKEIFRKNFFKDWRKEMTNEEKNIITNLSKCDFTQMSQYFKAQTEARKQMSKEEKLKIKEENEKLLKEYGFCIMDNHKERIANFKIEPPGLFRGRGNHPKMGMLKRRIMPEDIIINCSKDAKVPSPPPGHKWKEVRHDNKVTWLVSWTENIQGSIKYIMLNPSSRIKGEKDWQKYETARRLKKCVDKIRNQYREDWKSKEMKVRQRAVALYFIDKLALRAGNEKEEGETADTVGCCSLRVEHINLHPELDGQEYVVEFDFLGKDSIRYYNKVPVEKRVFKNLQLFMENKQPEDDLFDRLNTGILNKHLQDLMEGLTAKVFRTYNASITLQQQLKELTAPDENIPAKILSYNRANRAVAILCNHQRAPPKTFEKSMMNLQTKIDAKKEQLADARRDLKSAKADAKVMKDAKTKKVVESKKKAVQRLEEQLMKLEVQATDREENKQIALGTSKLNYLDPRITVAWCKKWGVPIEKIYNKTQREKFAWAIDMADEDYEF
Summary of the method: (§2)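 Recombinant human topo I, 1 unit (the amount that fully relaxes supercoiled pBR322), with 100 ng pBR322 DNA at 37 °C for 30 min in 10 mM Tris-HCl pH 7.9, 150 mM NaCl, 0.1% BSA. Compounds were screened at 100 µM, and those above 30% inhibition were retested at 20 µM. Products ran on 1% agarose at 15 V for 7 h in TAE with ethidium bromide staining. Mean ± S.D. from three experiments in triplicate.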

[3] = molecular target: T1, DNA topoisomerase 1 (Homo sapiens); assay: Inhibition of human DNA topoisomerase-1 at 100 uM using supercoiled pBR322 DNA as substrate after 30 mins by ethidium bromide staining based agarose gel electrophoresis relative to control; summary of the method: as §2
[4] = molecular target: DNA topoisomerase 2-alpha (Homo sapiens) (UniProt P11388); assay: Inhibition of human DNA topoisomerase-2alpha at 20 uM using supercoiled pBR322 DNA as substrate after 30 mins by ethidium bromide staining based agarose gel electrophoresis relative to control; summary of the method: as §1
[5] = Antiproliferative activity against human HeLa cells after 72 hrs by CCK8 assay; assay type: functional, cell-based
Summary of the method: (§3)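 Cells seeded at 2–4 × 10^4 per well, grown overnight in medium with 10% FBS at 37 °C and 5% CO2. After 4 h FBS starvation they were exposed to graded compound concentrations for 72 h. CCK-8 was added for a further 4 h and absorbance read at 450 nm. IC50 came from a four-parameter logistic fit.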

[6] = Antiproliferative activity against human HCT15 cells after 72 hrs by CCK8 assay; assay type: functional, cell-based; conditions: HCT-15, 72 h; summary of the method: as §3
[7] = Antiproliferative activity against human DU145 cells after 72 hrs by CCK8 assay; assay type: functional, cell-based; conditions: DU-145, 72 h; summary of the method: as §3
[8] = Antiproliferative activity against human T47D cells after 72 hrs by CCK8 assay; assay type: functional, cell-based; summary of the method: as §3
Homo sapiens [9] = species on record: Homo sapiens; assay: Inhibition of DNA topoisomerase catalytic activity in human T47D nuclear extract at 50 uM using supercoiled pBR322 DNA as substrate after 24 hrs by ethidium bromide staining based agarose gel electrophoresis relative to control
Summary of the method: (§4)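 T47D cells at 5 × 10^5 per 60 mm dish were grown to 80% confluence, washed with FBS-free medium and treated 24 h. Nuclear extracts were prepared in HEPES/MgCl2/KCl/DTT/NP40 buffer, then extracted with NaCl buffer. The amount of extract that fully relaxes 100 ng pBR322 at 37 °C in 20 min was set as the unit. Products were run on agarose in TAE and stained with ethidium bromide (0.5 µg/mL).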

[10] = Antiproliferative activity against HFL1 cells after 72 hrs by CCK8 assay; assay type: cell-based; conditions: Homo sapiens, HFL1, 72 h; summary of the method: as §3
[11] = Antiproliferative activity against HEK293 cells after 72 hrs by CCK8 assay; assay type: cell-based; conditions: Homo sapiens, HEK293, 72 h; summary of the method: as §3
Homo sapiens [12] = species on record: Homo sapiens; assay: Inhibition of DNA topoisomerase catalytic activity in human T47D nuclear extract at 20 uM using supercoiled pBR322 DNA as substrate after 24 hrs by ethidium bromide staining based agarose gel electrophoresis relative to control; summary of the method: as §4
[13] = molecular target: DNA topoisomerase 2-alpha (Homo sapiens) (UniProt P11388); assay: Inhibition of human DNA topoisomerase-2alpha at 500 uM using supercoiled pBR322 DNA as substrate after 20 mins by ethidium bromide staining based agarose gel electrophoresis relative to control
[14] = molecular target: DNA topoisomerase 2-alpha (Homo sapiens) (UniProt P11388); assay: Inhibition of human DNA topoisomerase-2alpha ATPase activity at 400 uM using supercoiled pBR322 DNA as substrate after 1 hr by malachite green dye based assay relative to control
Summary of the method: (§5)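 Topo IIα ATPase: 4 units of enzyme with 100 ng supercoiled pBR322 and 250 µM ATP in 10 mM Tris-HCl pH 7.9, 50 mM NaCl, 50 mM KCl, 5 mM MgCl2, 0.1 mM EDTA, 15 µg/mL BSA at 37 °C for 1 h. Malachite green reagent was then added for 30 min at room temperature, and released phosphate was read at 620 nm.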

[15] = molecular target: DNA topoisomerase 2-alpha (Homo sapiens) (UniProt P11388); assay: Inhibition of human DNA topoisomerase-2alpha ATPase activity at 300 uM using supercoiled pBR322 DNA as substrate after 1 hr by malachite green dye based assay relative to control; summary of the method: as §5
[16] = molecular target: DNA topoisomerase 2-alpha (Homo sapiens) (UniProt P11388); assay: Inhibition of human DNA topoisomerase-2alpha ATPase activity at 200 uM using supercoiled pBR322 DNA as substrate after 1 hr by malachite green dye based assay relative to control; summary of the method: as §5
[17] = molecular target: T1, DNA topoisomerase 1 (Homo sapiens); assay: Poison activity at human DNA topoisomerase-1 assessed as DNA intercalation by measuring DNA unwinding using pHOT1 DNA as substrate after 30 mins by ethidium bromide staining based agarose gel electrophoresis

Sequence of DNA topoisomerase 2-alpha (Homo sapiens) (P11388 whole entry): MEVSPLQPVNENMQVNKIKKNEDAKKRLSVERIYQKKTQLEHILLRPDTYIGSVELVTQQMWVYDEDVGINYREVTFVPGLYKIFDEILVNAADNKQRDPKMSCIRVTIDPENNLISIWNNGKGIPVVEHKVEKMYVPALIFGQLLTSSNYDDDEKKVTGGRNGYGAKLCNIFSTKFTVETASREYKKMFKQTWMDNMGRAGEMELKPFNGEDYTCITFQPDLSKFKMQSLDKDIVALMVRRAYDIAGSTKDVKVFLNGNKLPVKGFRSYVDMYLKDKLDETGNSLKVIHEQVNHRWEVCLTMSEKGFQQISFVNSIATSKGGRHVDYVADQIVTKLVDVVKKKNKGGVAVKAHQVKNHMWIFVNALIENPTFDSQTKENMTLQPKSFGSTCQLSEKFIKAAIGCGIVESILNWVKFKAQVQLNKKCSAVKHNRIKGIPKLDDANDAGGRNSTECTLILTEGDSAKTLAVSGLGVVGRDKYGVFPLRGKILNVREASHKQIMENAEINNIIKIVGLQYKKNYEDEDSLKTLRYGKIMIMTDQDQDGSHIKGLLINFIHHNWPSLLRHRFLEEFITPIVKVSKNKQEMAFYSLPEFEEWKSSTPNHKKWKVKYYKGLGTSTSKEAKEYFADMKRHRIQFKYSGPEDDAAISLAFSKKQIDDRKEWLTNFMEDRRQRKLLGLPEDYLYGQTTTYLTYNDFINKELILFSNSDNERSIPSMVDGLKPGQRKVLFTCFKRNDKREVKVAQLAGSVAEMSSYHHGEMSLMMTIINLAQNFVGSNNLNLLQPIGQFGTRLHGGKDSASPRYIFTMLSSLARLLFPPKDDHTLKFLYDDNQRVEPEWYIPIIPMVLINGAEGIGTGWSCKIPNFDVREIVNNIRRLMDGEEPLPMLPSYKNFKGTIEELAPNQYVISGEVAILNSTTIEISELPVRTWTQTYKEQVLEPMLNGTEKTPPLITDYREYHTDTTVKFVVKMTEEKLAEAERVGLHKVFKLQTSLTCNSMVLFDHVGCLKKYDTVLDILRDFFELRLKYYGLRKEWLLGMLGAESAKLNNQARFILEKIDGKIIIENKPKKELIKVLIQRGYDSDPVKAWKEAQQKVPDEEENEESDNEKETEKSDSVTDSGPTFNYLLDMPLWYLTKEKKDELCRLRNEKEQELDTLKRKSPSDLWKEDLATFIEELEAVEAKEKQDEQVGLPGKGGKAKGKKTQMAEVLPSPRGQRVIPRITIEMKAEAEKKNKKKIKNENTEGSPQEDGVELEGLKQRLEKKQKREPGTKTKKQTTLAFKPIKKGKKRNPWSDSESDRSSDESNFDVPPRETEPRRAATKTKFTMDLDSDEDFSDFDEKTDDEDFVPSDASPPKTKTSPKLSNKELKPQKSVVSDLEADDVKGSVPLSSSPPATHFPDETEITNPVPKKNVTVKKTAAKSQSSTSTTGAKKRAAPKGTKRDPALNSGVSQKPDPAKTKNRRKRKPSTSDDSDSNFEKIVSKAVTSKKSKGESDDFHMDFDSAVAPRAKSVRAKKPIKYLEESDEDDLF

Compound | inhibition [1] | inhibition [2] | inhibition [3] | inhibition [4] | inhibition (Homo sapiens [9]) | inhibition (Homo sapiens [12]) | inhibition [13] | inhibition [14] | inhibition [15] | inhibition [16] | IC50 [5] | IC50 [6] | IC50 [7] | IC50 [8] | IC50 [10] | IC50 [11] | Activity [17]
CC[C@@]1(O)C(=O)OCc2c1cc1n(c2=O)Cc2cc3ccccc3nc2-1 [CAMPTOTHECIN] | – | – | – | – | – | – | – | – | – | – | 0.4 to 7.32 µM | 0.31 to 18.9 µM | 0.11 to 2.09 µM | 13.7 µM | 1.06 µM | 0.83 µM | –
COc1cccc2c1C(=O)c1c(O)c3c(c(O)c1C2=O)C[C@@](O)(C(=O)CO)C[C@@H]3O[C@H]1C[C@H](N)[C@H](O)[C@H](C)O1 [DOXORUBICIN HYDROCHLORIDE] | – | – | – | – | – | – | – | – | – | – | 0.88 to 1.2 µM | 1.08 to 1.23 µM | 0.52 to 1 µM | 1.34 µM | 2.31 µM | 4.96 µM | –
COc1cc(NS(C)(=O)=O)ccc1Nc1c2ccccc2nc2ccccc12 | – | – | – | – | – | – | – | – | – | – | – | – | – | – | – | – | Dose-dependent effect
c1ccc(-c2cc(-c3ccsc3)nc3c2Cc2ccccc2-3)cc1 | 0.5% | 0% | 72.5% | – | – | – | – | – | – | – | > 50 µM | > 50 µM | > 50 µM | – | – | – | –

More lines, main results first:

inhibition [1] | inhibition [2] | inhibition [3] | inhibition [4] | inhibition (Homo sapiens [9]) | inhibition (Homo sapiens [12]) | inhibition [13] | inhibition [14] | inhibition [15] | inhibition [16] | Compound | IC50 [5] | IC50 [6] | IC50 [7] | IC50 [8] | IC50 [10] | IC50 [11] | Activity [17]
75.5% | 0% | 33.1% | 22% | – | – | – | – | – | – | Oc1cccc(-c2cc(-c3ccsc3)nc3c2Cc2ccccc2-3)c1 | 1.74 µM | 2.49 µM | 3.12 µM | 1.52 µM | – | – | –
95.1% | 53.5% | 69.7% | 92.2% | 97% | 34.3% | Active | 0% | – | – | Oc1ccc(-c2cc(-c3ccco3)nc3c2Cc2ccccc2-3)cc1 | 3.96 µM | 3.12 µM | 3.74 µM | 0.95 µM | 7.99 µM | 3.47 µM | –
– | – | – | – | 61.1% | – | – | – | – | – | COc1cc([C@@H]2c3cc4c(cc3[C@@H](O[C@@H]3O[C@@H]5CO[C@@H](C)O[C@H]5[C@H](O)[C@H]3O)[C@H]3COC(=O)[C@H]23)OCO4)cc(OC)c1O [ETOPOSIDE] | 0.18 to 1.4 µM | 1.1 to 2.82 µM | 0.02 to 13.1 µM | – | 87.6 µM | 1.74 µM | –
58.7% | 27.1% | 62.4% | 20% | – | – | – | – | – | – | Oc1ccccc1-c1cc(-c2ccco2)nc2c1Cc1ccccc1-2 | > 50 µM | > 50 µM | > 50 µM | > 50 µM | – | – | –
– | – | – | – | – | – | – | 55.9% | 33.3% | 22.7% | CO[C@@H]1[C@@H](OC(N)=O)[C@@H](O)[C@H](Oc2ccc3c(O)c(NC(=O)c4ccc(O)c(CC=C(C)C)c4)c(=O)oc3c2C)OC1(C)C | – | – | – | – | – | – | –
74.8% | 2.5% | 45.5% | 65.9% | – | – | – | – | – | – | Oc1ccc(-c2cc(-c3ccsc3)nc3c2Cc2ccccc2-3)cc1 | 4.9 µM | 2.45 µM | 3.35 µM | 4.52 µM | – | – | –
5.8% | 0% | 56% | – | – | – | – | – | – | – | c1ccc(-c2cc(-c3cccs3)nc3c2Cc2ccccc2-3)cc1 | > 50 µM | > 50 µM | > 50 µM | – | – | – | –

Source: ChEMBL document CHEMBL3877249, “Novel 2-aryl-4-(4'-hydroxyphenyl)-5H-indeno[1,2-b]pyridines as potent DNA non-intercalative topoisomerase catalytic inhibitors” (Eur J Med Chem, 2017)
